Shown is part of a subset that was picked to be rich in hits.
Beta2AR agonist = human beta-2 adrenergic receptor agonism by FAP; 340,000 compounds, 0.43% hits; P07550; Am2.2-beta2AR cells, FAP receptor internalization, flow cytometry; response, % (concentration not given with the values); AID 504454;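 active = response above a set limit, near 3 SD of response in nonfluorescent compounds, cut at about 42% in these data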
Target sequence (P07550 whole entry, looked up): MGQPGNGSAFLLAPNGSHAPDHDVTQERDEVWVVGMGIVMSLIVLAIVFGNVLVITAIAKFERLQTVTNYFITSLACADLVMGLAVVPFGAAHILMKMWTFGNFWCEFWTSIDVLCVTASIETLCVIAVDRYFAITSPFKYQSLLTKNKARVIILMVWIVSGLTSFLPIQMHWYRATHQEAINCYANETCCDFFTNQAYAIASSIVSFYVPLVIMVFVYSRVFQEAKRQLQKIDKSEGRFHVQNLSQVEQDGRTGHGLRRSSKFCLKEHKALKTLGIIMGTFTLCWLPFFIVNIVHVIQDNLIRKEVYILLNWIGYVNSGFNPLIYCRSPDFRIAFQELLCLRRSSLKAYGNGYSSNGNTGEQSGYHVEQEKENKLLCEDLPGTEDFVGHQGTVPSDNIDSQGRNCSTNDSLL
Dynein cargo inh = blocks dynein driven cargo transport along microtubules; 3617.4 mouse cells, GR-EGFP nuclear translocation imaging; test concentration mostly 20 µM; stimulated with dexamethasone, 1 µM; stronger effect = lower value; z-score, hits read low; 220,000 compounds, 0.47% hits; AID 1381;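 active = plate z-score of nuclear minus cytoplasmic receptor signal below a set negative limit, without overly bright fluorescence or cell loss, cut at about -3.5 in these data, passing the limit was not always enough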;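 note: z-score of nuclear minus cytoplasmic ring GR-EGFP intensity difference per well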
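Buffer or medium: tet-free, stripped-serum medium; Also added: dexamethasone, 1.0 µM final; Technique: high-content fluorescence imaging after fixation; Times: 48 h induction, 1 h compound, 30 min dex at 37 °C; Read-out: per-cell GR-EGFP intensity, nucleus versus surrounding cytoplasmic ring, well-averaged.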
CHOP inh = blocks CHOP induction under ER stress; CHO-K1 CHOP-promoter luciferase, tunicamycin-induced, 15-18 h; inhibition, % at 10 µM; 220,000 compounds, 3.8% hits; AID 2732;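 active = compounds that reduced the stress-induced luciferase reporter signal by more than about 70% of percent inhibition, limit read from the data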;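 note: 0% = tunicamycin plus vehicle and 100% = wells without tunicamycin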
UPR XBP1 act = activators of adaptive arm of unfolded protein response (XBP1); activation, % at 20 µM; CHO-XBP1 luciferase reporter, IRE1-XBP1 UPR activation, luminescence; percent of tunicamycin response, DMSO as zero; 330,000 compounds, 0.33% hits;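 active = versus positive control, 20 µM dose yields 30% or more activation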;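 note: 100% = tunicamycin at 10 µg/mL and 0% = DMSO only wells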
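Material: CHO cell line with stable XBP1 luciferase reporter; schedule: 16-18 h cell attachment at 37 °C, then 6 h compound exposure; signal: glow luminescence from Steady-Glo reagent; medium: serum-containing F12 medium, 10% FBS; benchmarks: tunicamycin 10 µg/mL and vehicle-only wells; read-out: percent activation relative to tunicamycin reference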
UPR CHOP act = apoptotic UPR (CHOP) activation; CHO-CHOP luciferase reporter, luminescence; percent of tunicamycin response over DMSO baseline; activation, % at 10 µM; 330,000 compounds, 0.34% hits; AID 449763;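 active = at 10 µM dose, activation of 40% or more, normalized to positive control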;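 note: 100% = tunicamycin at 10 µg/mL and 0% = DMSO alone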
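Test system: CHO-CHOP cells, stable luciferase reporter of PERK-eIF2a-CHOP signalling | Quantity: 500 CHO-CHOP cells per well | Buffer or medium: F12 plus 10% serum | Compound dosing: 10 µM single point, 0.5% DMSO | Schedule: 6 h compound treatment, 37 °C | Signal: Luciferase luminescence | Control set: Tunicamycin high control, DMSO low control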
p-CIP stab down = compounds decreasing mouse p/CIP protein stability | Q05BA5 | decrease of EGFP signal, % at 10 µM | F442A p/CIP-EGFP cells, EGFP fluorescence, 16 h | 290,000 compounds, 0.01% hits | AID 1984;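 active = EGFP signal decrease of at least 30% at 10 µM or well 3 SD below plate mean, unless failing retest; inactive = the rest, including hits failing retest or dose response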
B2AR ag CP1 = agonists of human beta-2 adrenergic receptor. AID 540358. Am2.2-beta2AR cells, FAP surface receptor, flow cytometry; stronger effect = lower value. 1,100 compounds, 25% hits. percent response (surface receptor), % at 10 µM. shares compounds with Beta2AR agonist;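 active = surface receptor percent response at or below 58%, roughly 3 SD from nonfluorescent compounds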
B2AR FAP counter = counter-screen for beta-2AR agonists: fluorescence in Am2.2 cells. shares compounds with Beta2AR agonist. FAP fluorogen flow cytometry, fluorescence counterscreen; stronger effect = lower value. calls only at 10 µM. 1,100 tested, under 10 active;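 active = percent response below a set limit in fluorescence channel 1 and below 50% in channel 8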
Starred values were filed as active, the others as inactive; i = inactive; . = no result shown; ! = not active in a repeat.

SMILES	Beta2AR agonist	Dynein cargo inh	CHOP inh	UPR XBP1 act	UPR CHOP act	p-CIP stab down	B2AR ag CP1	B2AR FAP counter
CCN1CCN(c2nc(SC)nc3sc4c(c23)CC(C)(C)OC4)CC1	-11	1.4	19	.	.	-6	.	.
CN(C)/C=N/S(=O)(=O)c1ccc(Cl)cc1	-2	-0.88	3	-3	-1	1	.	.
O=c1c2ccccc2sn1-c1cc(S(=O)(=O)N2CCOCC2)ccc1N1CCCC1	18	-1.1	26	-4	-1	-5	.	.
Cc1ccc(C(=O)NCCNC(=O)c2ccc(C)nc2)cc1	61*	.	.	2	2	-15	115	i
CCOc1cccc(CN2CCC(Oc3ccc(C(=O)N4CCCC4)cc3)CC2)c1	-6	.	.	-6	2	-2	114	i
CSc1ccc(C(=O)C2CCCN(Cc3cccn3-c3cccnc3)C2)cc1 (stereo unspecified)	70*	0.074	18	-1	0	-4	19*	i
C/C(=N\NC(=O)C(c1ccccc1)c1ccccc1)c1ccc(O)cc1	-16	.	.	-2	-2	-8	.	.
c1ccc(CN2CCN(c3nc(NCc4ccco4)c4ccccc4n3)CC2)cc1	9	-1.4	50	0	0	2	102	i
COc1ccc(S(=O)(=O)N(C)CC(=O)N2CCN(c3ccc(F)cc3)CC2)cc1OC	2	0.54	7	1	-1	-8	5.1*!	i
Cc1noc(C)c1COc1ccccc1C(=O)N1CCN(S(=O)(=O)c2ccccc2Br)CC1	71*	.	.	.	.	.	92	i
Cc1nn(Cc2ccc(F)cc2)c2sc(C(=O)Nc3ccccc3N3CCOCC3)cc12	-18	-0.099	-11	0	-2	-5	.	.
Cc1ccnc(NC(=O)c2ccc([N+](=O)[O-])o2)c1	49*	-0.72	-7	4	0	-21	93	i
Cc1cccc(C)c1NC(=O)Cn1nnc(-c2ccc(N3CCOCC3)cc2)n1	-10	-0.81	17	0	-3	2	103	i
C=CCNC(=O)c1cc(-c2ccncc2)nc2c(C)cc(C)cc12	-2	.	.	-3	1	2	.	.
O=C(/C=C/c1ccccc1)NCCS(=O)(=O)N1CCN(c2ccc(F)cc2)CC1	1	.	.	-2	-1	.	.	.
Cc1cccc(C)c1OCc1nnc(SCC(=O)Nc2nccs2)o1	0	1.3	33	1	-3	-4	.	.
Cc1noc(C)c1S(=O)(=O)N1CCCC(C(=O)N2CCC(C)CC2)C1 (stereo unspecified)	49*	0.4	20	-1	-1	3	120	i
COc1cc(/C=C(\C#N)C(=O)N2CCOCC2)cc(Br)c1O	3	0.46	11	0	-2	0	.	.
COc1cc(CNCCc2c[nH]c3ccccc23)ccc1OCc1ccc(F)cc1	72*	-3.9	88*	3	1	-10	56*	i
O=S(=O)(NCCCNS(=O)(=O)c1c(F)cccc1F)c1ccc2c(c1)OCCO2	-3	.	.	0	2	.	.	.
O=C(NCc1ccccc1)C(c1ccc(Cl)cc1)N(C(=O)c1csnn1)C1CC1 (stereo unspecified)	-5	.	.	-8	-2	6	.	.
CC1(C)CC(NCCN2CCN(C3=CC(=C(C#N)C#N)CC(C)(C)C3)CC2)=CC(=C(C#N)C#N)C1	-5	0.45	16	-2	1	-2	.	.
COc1cc(C(=O)Nc2ccc(C(=O)c3cccs3)cc2)cc(OC)c1OC	5	.	.	-6	-2	1	.	.
CC(C)C[C@H](NC(=O)C1CCN(S(=O)(=O)c2ccccc2)CC1)C(=O)NCc1ccccn1	0	.	.	-4	1	2	.	.
CC12C=CC(=O)C=C1CCC1C2C(=O)CC2(C)C1CCC2(O)C(=O)CO (stereo unspecified)	1	.	.	.	.	.	.	.
SMILES	Beta2AR agonist	Dynein cargo inh	CHOP inh	UPR XBP1 act	UPR CHOP act	p-CIP stab down	B2AR ag CP1	B2AR FAP counter
CC(C)Cc1cc(C(=O)N2N=C(C(F)F)CC2(O)C(F)F)c2ccccc2n1 (stereo unspecified)	-6	0.015	32	-2	-1	3	.	.
Cc1ccc(C(=O)c2cc([N+](=O)[O-])ccc2N2CCCCC2)c(C)c1	61*	0.55	-33	16	1	-14	41*	i
CC(CCc1ccc(O)cc1)NCCc1ccc(O)c(O)c1 (stereo unspecified)	2	.	12	0	1	.	86	i
Cc1ccc(NC(=O)CN2C(=O)/C(=C3\SC(=S)N(C4CCS(=O)(=O)C4)C3=O)c3ccccc32)cc1 (stereo unspecified)	49*	-0.1	-23	.	.	-3	83	i
O=C(NN1CC(C(=O)OCc2ccc(Cl)cc2Cl)CC1=O)c1ccccc1 (stereo unspecified)	5	.	.	-6	1	-10	.	.
O=C(c1ccco1)N1CCCC(c2nc3c(nnn3Cc3c(Cl)cccc3Cl)c(=O)[nH]2)C1 (stereo unspecified)	50*	.	.	0	0	-6	124	i
COc1ccc(Cl)cc1NC(=O)COc1ccc(S(=O)(=O)N2CCOCC2)cc1C	0	.	.	7	8	-5	75	i
Cc1c(C(=O)N/N=C/c2ccccn2)nnn1-c1nonc1N	6	.	.	2	1	-18	.	.
Cc1cc(C)cc(C(=O)NC(CC(N)=O)c2ccc(N3CCN(c4ccccn4)CC3)c([N+](=O)[O-])c2)c1 (stereo unspecified)	68*	.	.	0	-1	2	18*	i
Cn1nccc1C(=O)Oc1ccc(/C=N/NC(=O)c2ccccc2O)cc1	16	-0.81	-24	2	1	-1	.	.
CCOC(=O)c1cc(NC(=O)N(C)C2CCCCC2)c(C)nc1C	48*	.	.	2	0	-2	106	i
COc1ccc(CN2CCN(C(=O)CC(C)C)CC2)cc1Br	1	.	.	-3	2	0	.	.
COC(=O)c1ccccc1NC(=O)COc1ccc(S(=O)(=O)N2CCCC2)cc1C	5	0.037	59	-2	-1	3	99	i
O=[N+]([O-])c1cccc(-c2nc(-c3ccccc3)c(-c3cccs3)[nH]2)c1	50*	-0.38	64	-1	-1	5	111	i
O=C(COc1ccc2c(-c3ccccc3)cc(=O)oc2c1)Nc1ccc(CCO)cc1	0	.	.	-5	2	-2	.	.
